Holding throughout (test): HIF reporter inhibition across pancreatic and renal lines – cell-based, luminescence, MIAPaCa-2, 786-0, panel, SAR follow-up (AID 652011)
One experiment concerns HIF1a. To be noted: MIAPaCa-2/PANC HIF reporter, luciferase luminescence, desferoxamine, overnight. Summed up:
(§1)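 Detection: luminescence, One-Glo; Reagent: desferoxamine; Incubation: overnight seeding and compound exposure, 37 °C, 5% CO2, 10-min detection.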

For a further experiment, the system named is HIF2a PANC. The following applies: MIAPaCa-2/PANC HIF reporter, luciferase luminescence, desferoxamine, overnight. Summed up:
as §1

For experiment [1], the target named is Endothelial PAS domain-containing protein 1 (Homo sapiens) (UniProt Q99814). The following applies: MIAPaCa-2/PANC HIF reporter, luciferase luminescence, desferoxamine, overnight; HIF2a PANC cells; mean of runs. The gist of the method: as §1
Sequence of Endothelial PAS domain-containing protein 1 (Homo sapiens) (Q99814 whole entry, looked up, the tested form may be a part): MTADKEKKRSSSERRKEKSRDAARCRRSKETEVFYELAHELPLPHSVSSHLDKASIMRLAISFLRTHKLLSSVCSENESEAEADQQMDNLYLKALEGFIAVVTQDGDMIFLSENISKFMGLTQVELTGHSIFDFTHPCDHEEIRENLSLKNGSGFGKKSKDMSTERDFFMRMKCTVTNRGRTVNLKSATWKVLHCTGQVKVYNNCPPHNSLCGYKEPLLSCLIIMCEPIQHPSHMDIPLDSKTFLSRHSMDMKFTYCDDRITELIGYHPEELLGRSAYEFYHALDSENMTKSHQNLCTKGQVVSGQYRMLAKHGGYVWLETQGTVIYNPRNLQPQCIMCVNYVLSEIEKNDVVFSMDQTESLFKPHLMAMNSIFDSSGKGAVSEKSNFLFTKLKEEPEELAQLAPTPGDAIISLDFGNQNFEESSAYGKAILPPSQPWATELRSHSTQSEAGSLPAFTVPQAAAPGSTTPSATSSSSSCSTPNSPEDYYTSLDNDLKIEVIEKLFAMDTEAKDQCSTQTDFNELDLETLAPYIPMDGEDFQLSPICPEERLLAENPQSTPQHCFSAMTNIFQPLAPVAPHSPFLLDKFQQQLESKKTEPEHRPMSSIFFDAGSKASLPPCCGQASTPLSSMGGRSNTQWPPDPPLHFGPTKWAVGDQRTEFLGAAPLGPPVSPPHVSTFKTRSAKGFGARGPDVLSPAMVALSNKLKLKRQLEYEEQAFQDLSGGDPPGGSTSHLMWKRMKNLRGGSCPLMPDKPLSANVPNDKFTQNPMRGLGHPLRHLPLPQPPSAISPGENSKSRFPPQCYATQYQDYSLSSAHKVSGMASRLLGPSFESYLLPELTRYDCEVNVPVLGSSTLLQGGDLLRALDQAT
The mark [2] stands for this setting: run 1, individual run IC50, panel line.
Where [3] appears, read: run 2, individual run IC50, panel line.

Calls of active or inactive are those of the source.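 How the source made its calls: active means IC50 of 10 µM or lower on HIF-2a in both cell lines, but not on HIF-1a; inactive means the rest, including compounds also potent on HIF-1a.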

The IC50 is the concentration that gives 50% inhibition. Take `CCNC(=O)CCc1nc(-c2ccccc2)no1`: the half-maximal inhibitory concentration (IC50) is more than 99 µM in the experiment with HIF1a (setting [2]); more than 99 µM in the experiment on HIF1a (setting [3]); more than 99 µM with HIF2a PANC (setting [2]); more than 99 µM with HIF2a PANC (setting [3]); > 99 µM (inactive) in experiment [1].
Turning to `CCCCc1ccc(-c2noc(CCC(=O)NC3CC3)n2)cc1`, the IC50 with HIF1a (setting [2]) is more than 99 µM; in the experiment on HIF1a (setting [3]), more than 99 µM; in the experiment with HIF2a PANC (setting [2]) it was more than 99 µM; in the experiment with HIF2a PANC (setting [3]), less than 0.19 µM. Also, the IC50 entry in experiment [1] is “inactive”.
For `CCNC(=O)CCc1nc(-c2ccc(OCC)cc2)no1`, the IC50 in the experiment on HIF1a (setting [2]) was more than 99 µM; in the experiment on HIF1a (setting [3]), more than 99 µM; in the experiment on HIF2a PANC (setting [2]) it was more than 99 µM; with HIF2a PANC (setting [3]) it was more than 99 µM; in experiment [1], > 99 µM (inactive).
`CCN(CC)C(=O)CCc1nc(-c2ccc(C(C)(C)C)cc2)no1`: the half-inhibitory concentration (IC50) is more than 99 µM in the experiment on HIF1a (setting [2]); more than 99 µM in the experiment on HIF1a (setting [3]); more than 99 µM with HIF2a PANC (setting [2]); more than 99 µM in the experiment on HIF2a PANC (setting [3]); > 99 µM (inactive) in experiment [1].
Turning to `O=C(CCc1nc(-c2ccccc2)no1)NC1CC1`, the IC50 is more than 99 µM in the experiment with HIF1a (setting [2]); more than 99 µM in the experiment on HIF1a (setting [3]); more than 99 µM in the experiment on HIF2a PANC (setting [2]); more than 99 µM in the experiment on HIF2a PANC (setting [3]); > 99 µM (inactive) in experiment [1].
In the case of `CCCNC(=O)CCc1nc(-c2ccc(C(C)(C)C)cc2)no1`, the half-inhibitory concentration (IC50) was more than 99 µM in the experiment on HIF1a (setting [2]), more than 99 µM in the experiment with HIF1a (setting [3]), more than 99 µM in the experiment on HIF2a PANC (setting [2]) and less than 0.19 µM in the experiment with HIF2a PANC (setting [3]). In addition, in experiment [1], the IC50 result is “inactive”.
`CNC(=O)CCc1nc(-c2ccc(C(C)(C)C)cc2)no1`: the IC50 with HIF1a (setting [2]) was more than 99 µM; in the experiment on HIF1a (setting [3]) it was more than 99 µM; with HIF2a PANC (setting [2]) it was less than 0.19 µM; in the experiment with HIF2a PANC (setting [3]), more than 99 µM. The IC50 entry in experiment [1] is “inactive”.
As for `CNC(=O)CCc1nc(-c2ccc(OC)cc2)no1`, the IC50 is more than 99 µM with HIF1a (setting [2]); more than 99 µM in the experiment on HIF1a (setting [3]); more than 99 µM with HIF2a PANC (setting [2]); more than 99 µM in the experiment with HIF2a PANC (setting [3]); > 99 µM (inactive) in experiment [1].
Take `CN(C)C(=O)CCc1nc(-c2ccc(C(C)(C)C)cc2)no1`: the IC50 with HIF1a (setting [2]) was more than 99 µM; in the experiment on HIF1a (setting [3]), more than 99 µM; in the experiment on HIF2a PANC (setting [2]), more than 99 µM; in the experiment on HIF2a PANC (setting [3]) it was more than 99 µM; in experiment [1] it was > 99 µM (inactive).
On to `CC(C)(C)c1ccc(-c2noc(CCC(=O)N3CCOCC3)n2)cc1`, for which the IC50 in the experiment with HIF1a (setting [2]) is more than 99 µM; in the experiment on HIF1a (setting [3]), more than 99 µM; in the experiment on HIF2a PANC (setting [2]), more than 99 µM; in the experiment on HIF2a PANC (setting [3]) it was more than 99 µM; in experiment [1] it was > 99 µM (inactive).
Take `CC(C)c1ccc(-c2noc(CCC(=O)NC3CC3)n2)cc1`: the IC50 is more than 99 µM in the experiment with HIF1a (setting [2]); more than 99 µM in the experiment on HIF1a (setting [3]); more than 99 µM in the experiment on HIF2a PANC (setting [2]); more than 99 µM in the experiment on HIF2a PANC (setting [3]); > 99 µM (inactive) in experiment [1].
Take `CCNC(=O)CCc1nc(-c2c(Cl)cccc2Cl)no1`: the half-inhibitory concentration (IC50) is more than 99 µM with HIF1a (setting [2]); more than 99 µM in the experiment with HIF1a (setting [3]); more than 99 µM with HIF2a PANC (setting [2]); more than 99 µM in the experiment with HIF2a PANC (setting [3]); > 99 µM (inactive) in experiment [1].
In the case of `CC(C)(C)c1ccc(-c2noc(CCC(N)=O)n2)cc1`, the 50% inhibitory concentration (IC50) is more than 99 µM in the experiment with HIF1a (setting [2]); more than 99 µM with HIF1a (setting [3]); less than 0.19 µM in the experiment on HIF2a PANC (setting [2]); less than 0.19 µM in the experiment on HIF2a PANC (setting [3]); less than 0.19 µM in experiment [1].
Turning to `CCNC(=O)CCc1nc(-c2ccc(CC)cc2)no1`, the half-maximal inhibitory concentration (IC50) is more than 99 µM in the experiment on HIF1a (setting [2]); more than 99 µM with HIF1a (setting [3]); more than 99 µM in the experiment on HIF2a PANC (setting [2]); more than 99 µM in the experiment on HIF2a PANC (setting [3]); > 99 µM (inactive) in experiment [1].
In the case of `CCNC(=O)CCc1nc(-c2cccc(C)c2)no1`, the IC50 in the experiment on HIF1a (setting [2]) was more than 99 µM; in the experiment on HIF1a (setting [3]), more than 99 µM; in the experiment on HIF2a PANC (setting [2]), more than 99 µM; in the experiment with HIF2a PANC (setting [3]) it was more than 99 µM; in experiment [1], > 99 µM (inactive).
For `CC(C)c1ccc(-c2noc(CCC(=O)NC(C)(C)C)n2)cc1`, the 50% inhibitory concentration (IC50) was more than 99 µM in the experiment with HIF1a (setting [2]); more than 99 µM in the experiment on HIF1a (setting [3]); more than 99 µM with HIF2a PANC (setting [2]); more than 99 µM in the experiment on HIF2a PANC (setting [3]); > 99 µM (inactive) in experiment [1].
Consider `O=C(O)CCc1nc(-c2ccccc2)no1`, for which the half-maximal inhibitory concentration (IC50) with HIF1a (setting [2]) is more than 99 µM; with HIF1a (setting [3]), more than 99 µM; in the experiment on HIF2a PANC (setting [2]), more than 99 µM; with HIF2a PANC (setting [3]), more than 99 µM; in experiment [1], > 99 µM (inactive).
As to `C=CCNC(=O)CCc1nc(-c2ccc(C(C)(C)C)cc2)no1`, the IC50 is more than 99 µM in the experiment with HIF1a (setting [2]); more than 99 µM with HIF1a (setting [3]); less than 10 µM with HIF2a PANC (setting [2]); less than 0.19 µM in the experiment with HIF2a PANC (setting [3]); less than 0.19 µM in experiment [1].
On to `CNC(=O)CCc1nc(-c2ccc(F)cc2)no1`, for which the IC50 with HIF1a (setting [2]) is more than 99 µM; with HIF1a (setting [3]), more than 99 µM; with HIF2a PANC (setting [2]), more than 99 µM; with HIF2a PANC (setting [3]), more than 99 µM; in experiment [1] it was > 99 µM (inactive).

For the origin of these results see PubChem BioAssay AID652011 (Sanford-Burnham Center for Chemical Genomics, 2013).
